Experiment [1] in a line: inhibitors of TNFa-induced NFkB p65 translocation, primary screen, imaging, HUVEC, MLSMR starter and 10KST1 sets (AID 438;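 active = inhibition above 20% together with a positive visual image hit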;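 note: compound added about 3h40 before a 20 min TNFalpha stimulation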;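 for inhibition: signal is the nuclear over cytoplasmic p65 intensity ratio per well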). As to conditions: HUVEC TNFa-induced p65 nuclear translocation; cell count: measured here: nuclei count (cytotoxicity indicator), at 2.08 µM; inhibition: at 2 µM, stronger effect = higher value, 0% TNFa-plus-vehicle, 100% no-TNFa wells.
The nature of experiment [2]: inhibitors of E-selectin induction by TNFa, primary screen, imaging, HUVEC, immunofluorescence, MLSMR starter and 10KST1 sets (AID 487;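 active = visually confirmed hit in the image check and inhibition above 20%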;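 for inhibition: signal is fraction of cell area covered by stained E-selectin grains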;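 for nuclei count: 100% = median nuclei count of all wells on the same plate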). As to conditions: HUVEC TNFalpha-induced E-selectin immunofluorescence imaging, at 2 µM; inhibition: stronger effect = higher value; nuclei count: measured here: cell number, toxicity.
A short description of experiment [3]: DUSP6 inhibitors restoring Erk phosphorylation by chemical complementation, primary imaging in DUSP6-transfected HeLa (AID 609;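 active = compounds giving at least 50% inhibition in the cell-based MKP-3 phosphatase rescue imaging test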;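 for inhibition: phospho-Erk level distribution per well compared with pooled transfected vehicle control wells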). To be noted: HeLa MKP-3 transfected, phospho-Erk imaging KS statistic, at 10 µM, cells stimulated with TPA for 15 min.
Experiment [4] addresses Dual specificity protein phosphatase 6 (Homo sapiens) (UniProt Q16828). The experiment is described as above. To be noted: HeLa MKP-3 transfected, phospho-Erk imaging KS statistic; at 10 µM; stronger effect = higher value; cells stimulated with TPA for 15 min.
The target of experiment [5] is Voltage-gated potassium channel subunit beta-2 (Rattus norvegicus) (UniProt P62483). Nature of the experiment: KvBeta enzyme negative modulators, primary screen, biochemical, NADPH fluorescence (AID 622;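 active = fluorescence slope higher than the sample average by over 3 SD, cut at about -0.22 in these data, passing the limit was not always enough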;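 note: slope of raw intensity against log time taken from 70 to 1610 s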). To be noted: recombinant KvBeta, 4-cyanobenzaldehyde reduction, at 10 µM, stronger effect = higher value.
Experiment [6] shares this target. In words: KvBeta positive modulators, primary screen, biochemical, NADPH fluorescence (AID 623;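 active = NADPH fluorescence slope more negative than the mean of all samples by about 3 SD, 99.7% confidence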;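 note: fluorescence intensity change per second fitted from 20 to 320 s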). To be noted: Recombinant KvBeta, NADPH fluorescence decrease slope, 10 min; at 10 µM; stronger effect = lower value.
Experiment [7] concerns the target Alpha-2C adrenergic receptor (Homo sapiens) (UniProt P18825). Nature of the experiment: modulators of alpha2C/GIRK thallium flux, primary screen, cell-based, HEK293 alpha2C/GIRK1/2 (AID 624;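 active = fluorescence slope after compound addition differing from the mean of all screened samples at 99.7% confidence, in either direction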;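 note: slope of fluorescence ratio to pre-addition baseline per second over 15 to 24 s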). To be noted: thallium flux BTC fluorescence, at 10 µM, actives lie on both sides.
The nature of experiment [8]: inhibitors of larval lipid processing in zebrafish, primary screen, whole organism, PED6 fluorescence, gall bladder and intestine (AID 686).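 Note: larvae 5 to 7 days old with five fish per well; signal comes from phospholipase A2 cleavage of quenched PED6 carried via bile; overnight exposure to compound and PED6 before scoring.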 To be noted: Zebrafish larvae PED6 lipid processing, fluorescence scoring; screened at 20 µM (by protocol). The method in brief:
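Also added: quenched phospholipase substrate PED6, 100 nM final, ingested by larvae; System: zebrafish larvae, 5-7 d; Quantity: 5 larvae per well; Compound: 20 µM single dose; Schedule: overnight compound and PED6 incubation; Read-out: visual per-well fluorescence inhibition score; Measured by: By-eye fluorescence microscopy; Medium: E3.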

A short description of experiment [9]: inhibitors of Chlamydomonas gravitaxis, primary screen, whole organism, Chlamydomonas reinhardtii, WT vs cilia-less mutant, absorbance, 96-well (AID 463189;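 active = inhibition at or above 50% relative to wild type and mutant plate controls; inactive = inhibition below 50%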;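 note: 0% = wild type cc124 cells in DMSO and 100% = ciliumless bld1 mutant cells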). To be noted: OD600 absorbance, 2 days, at 10 µM, stronger effect = higher value.
Where [10] appears, read: measured here: cell density z-score.
[11] abbreviates: measured here: nuclear c-Myc green intensity z-score.
Setting [12] is: measured here: nuclear pErk red intensity z-score, stronger effect = higher value.

Seven compounds from PubChem BioAssay can be followed below.

Each structure is given as a SMILES string. The source made the active and inactive calls.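 Rule for the calls, unless noted: active = a full or partial loss of lipid-probe fluorescence in the fish gall bladder, intestine or both, judged by eye; inactive = no fluorescence loss, or compound toxic to the fish.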

Sequence of Dual specificity protein phosphatase 6 (Homo sapiens) (Q16828 whole entry, looked up): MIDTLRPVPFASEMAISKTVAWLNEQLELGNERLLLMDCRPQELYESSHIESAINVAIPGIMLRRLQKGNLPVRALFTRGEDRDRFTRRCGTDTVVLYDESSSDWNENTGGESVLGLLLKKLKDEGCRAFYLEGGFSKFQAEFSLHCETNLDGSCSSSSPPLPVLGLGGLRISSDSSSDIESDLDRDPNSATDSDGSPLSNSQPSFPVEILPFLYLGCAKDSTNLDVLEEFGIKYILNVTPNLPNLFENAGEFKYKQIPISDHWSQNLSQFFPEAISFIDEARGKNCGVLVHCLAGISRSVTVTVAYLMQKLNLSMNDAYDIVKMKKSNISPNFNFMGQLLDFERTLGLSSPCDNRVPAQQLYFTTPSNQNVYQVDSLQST
Sequence of Alpha-2C adrenergic receptor (Homo sapiens) (P18825 whole entry, looked up): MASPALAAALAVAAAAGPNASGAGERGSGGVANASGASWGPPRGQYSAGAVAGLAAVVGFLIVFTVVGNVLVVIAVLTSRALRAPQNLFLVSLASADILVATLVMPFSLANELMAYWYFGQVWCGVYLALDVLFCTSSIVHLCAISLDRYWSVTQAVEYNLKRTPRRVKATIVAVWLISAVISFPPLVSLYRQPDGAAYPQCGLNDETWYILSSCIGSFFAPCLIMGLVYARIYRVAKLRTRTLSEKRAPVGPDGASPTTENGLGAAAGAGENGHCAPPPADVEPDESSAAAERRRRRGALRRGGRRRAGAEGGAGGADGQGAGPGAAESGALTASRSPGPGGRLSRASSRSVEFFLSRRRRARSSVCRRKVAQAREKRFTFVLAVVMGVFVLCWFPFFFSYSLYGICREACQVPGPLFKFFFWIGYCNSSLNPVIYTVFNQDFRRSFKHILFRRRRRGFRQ
Sequence of Voltage-gated potassium channel subunit beta-2 (Rattus norvegicus) (P62483 whole entry, looked up): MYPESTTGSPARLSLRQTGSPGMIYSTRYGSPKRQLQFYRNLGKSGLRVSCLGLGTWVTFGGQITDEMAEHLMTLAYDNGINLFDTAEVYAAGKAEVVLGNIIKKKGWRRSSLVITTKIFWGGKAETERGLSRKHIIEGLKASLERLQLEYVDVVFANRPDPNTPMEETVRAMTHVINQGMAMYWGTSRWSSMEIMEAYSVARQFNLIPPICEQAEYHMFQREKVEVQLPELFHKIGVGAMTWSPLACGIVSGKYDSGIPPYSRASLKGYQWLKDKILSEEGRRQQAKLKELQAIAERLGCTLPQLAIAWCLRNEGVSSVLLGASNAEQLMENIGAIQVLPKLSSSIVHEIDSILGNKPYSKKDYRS

A word on the inhibition: it is the drop in the measured response relative to a control, in per cent. Regarding `Cc1cc(C)n(CC(=O)N2c3ccccc3Sc3ccccc32)n1`, the cell count in [1] was found to be 563. The inhibition in experiment [1] is -0.4% (inactive); in [2], -139% (inactive); in [4], 15.9% (inactive); in experiment [9], 14.7% (inactive). The nuclei count in experiment [2] was determined as 139%. Also, the z-score in experiment [3] (setting [10]) was 0.655; in [3] (setting [11]), 0.867; in experiment [3] (setting [12]) it was -0.852. Also, the fluorescence slope in experiment [5] is -0.508 (inactive). Besides, the NADPH fluorescence slope in experiment [6] is -4.4e-05 (inactive). Further, in [7], the slope is 0.00518 (inactive). In addition, the compound was called inactive in experiment [8].

With `CCOc1ccc(-n2c(SCc3ccc(C#N)cc3)nnc2-c2cccnc2)cc1`, in [1], the cell count stood at 343. Besides, the inhibition in experiment [1] is -6% (inactive); in [2], 6.3% (inactive); in [4], 13.4% (inactive); in experiment [9], -11.3% (inactive). This compound showed a nuclei count in [2] of 157%. The figures for the z-score in experiment [3] (setting [10]), in experiment [3] (setting [11]) and in experiment [3] (setting [12]) were 0.958, -0.128 and 0.447, respectively. Also, the fluorescence slope in [5] was -0.421 (inactive). In addition, in [6], the NADPH fluorescence slope is -0.00013 (inactive). Moreover, the slope in experiment [7] was 0.00481 (inactive). Moreover, the call in experiment [8] was inactive.

Turning to `CN(C)C/C(Cl)=C(\Cl)c1ccccc1`, the cell count in experiment [1] amounted to 584. Moreover, the inhibition in [1] was -0.1% (inactive); in experiment [2] it was -20.3% (inactive); in experiment [4], 4.25% (inactive); in [9], 10.7% (inactive). The same compound had a nuclei count in experiment [2] of 159%. The results for the z-score in experiment [3] (setting [10]), in experiment [3] (setting [11]) and in [3] (setting [12]) were -1.42, -0.391 and 0.439, respectively. For the same compound, the fluorescence slope in [5] is -0.53 (inactive). Besides, the NADPH fluorescence slope in experiment [6] was -6.5e-05 (inactive). Besides, in experiment [7], the slope is 0.00503 (inactive). The result in experiment [8] was inactive.

Take `O=C1c2ccccc2C(=O)N1CCN1CCc2ccccc21`: in experiment [1], the cell count amounted to 404. The inhibition is -3.1% (inactive) in experiment [1], -131% (inactive) in [2], 13.2% (inactive) in experiment [4] and -3.59% (inactive) in [9]. Also, the nuclei count in [2] is 166%. Also, the figures for the z-score in experiment [3] (setting [10]), in [3] (setting [11]) and in experiment [3] (setting [12]) were 0.756, -0.637 and -0.565, respectively. For the same compound, the fluorescence slope in [5] was -0.394 (inactive). Also, the NADPH fluorescence slope in experiment [6] was -5.6e-05 (inactive). Also, the slope in [7] was 0.00539 (inactive). In addition, the call in experiment [8] was inactive.

For the compound `CC1(C)Cc2c(C#N)c(NCc3ccco3)nc(-c3ccco3)c2CO1`, the cell count in experiment [1] is 598. The inhibition in experiment [1] is 3.9% (inactive); in experiment [2] it was -12.9% (inactive); in [4] it was -6.86% (inactive); in experiment [9] it was 53.9% (active). Moreover, the nuclei count in experiment [2] turned out to be 178%. For the same compound, the figures for the z-score in experiment [3] (setting [10]), in experiment [3] (setting [11]) and in [3] (setting [12]) were 0.978, -1.81 and 0.89, respectively. Further, the fluorescence slope in [5] is -0.29 (inactive). For the same compound, the NADPH fluorescence slope in experiment [6] is -9.7e-06 (inactive). In [7], the slope is 0.00397 (inactive). For the same compound, the outcome in experiment [8] was “active; weak signal in gallbladder and intestine”.

Regarding `Cc1cc(C)n2c3c(c(C#N)c2n1)CC(C)(C)OC3`, the cell count in experiment [1] came out at 670. Also, the inhibition in experiment [1] was -7.2% (inactive); in experiment [2], 55.6% (inactive); in experiment [4] it was 11.3% (inactive); in [9] it was 14.5% (inactive). The nuclei count in experiment [2] was 131%. Further, the values for the z-score in experiment [3] (setting [10]), in experiment [3] (setting [11]) and in experiment [3] (setting [12]) were 0.0106, -1.04 and -0.0691, respectively. Besides, the fluorescence slope in experiment [5] was -0.327 (inactive). Besides, in experiment [6], the NADPH fluorescence slope is 2.8e-06 (inactive). In experiment [7], the slope was 0.00519 (inactive). Further, in experiment [8], the compound was classed as inactive.

On to `CCOC(=O)c1c(C)cccc1OCC(N)=O`, for which, in experiment [1], the cell count came to 638. The inhibition was -2.3% (inactive) in experiment [1], 13.5% (inactive) in experiment [2], -0.159% (inactive) in experiment [4] and -5.84% (inactive) in [9]. In experiment [2], this compound yielded a nuclei count of 175%. Moreover, the z-score in [3] (setting [10]) was -0.228; in experiment [3] (setting [11]) it was -0.623; in [3] (setting [12]), 1.22. The fluorescence slope in experiment [5] was -0.487 (inactive). Besides, the NADPH fluorescence slope in [6] is -0.000164 (inactive). In addition, the slope in [7] was 0.0049 (inactive). Also, the compound was called inactive in [8].
